Published values from different studies.
Lines come from different studies, so protocols differ.
Target: Rho-associated protein kinase 1 (ROCK1, Homo sapiens, UniProt Q13464)

| Compound | assay | conditions | measurement | value |
| --- | --- | --- | --- | --- |
| Cn1cc(-c2cc(F)cc(N3CCn4c(cc5c4CCCC5)C3=O)c2CO)cc(Nc2ccc(N3CCN(C4COC4)CC3)cn2)c1=O | enzyme activity, inhibitor | 0.1 µM | inhibition | 0% |
| Nc1ncc(-c2nc(N3CCOCC3)nc(N3CCOCC3)n2)c(C(F)F)n1 | binding, competition with immobilised ligand | 10 µM | remaining binding | 99% |
| Cn1cncc1[C@](O)(COc1ccc(C#N)cc1-c1ccc(OC(F)(F)F)cc1)c1ccc(C#N)cc1 | cell-free assay, competition with immobilised ligand | 1 µM | remaining binding | 100% |
| COc1cc(Nc2ncc(F)c(Nc3ccc4c(n3)NC(=O)C(C)(C)O4)n2)cc(OC)c1OC | binding | 10 µM | inhibition | 86% |
| CC(C)(C)c1cc(C=C(C#N)C#N)cc(Br)c1O | enzyme activity, inhibitor | 0.5 µM | remaining activity | 82.9% |
| Cn1cc(-c2cccc(N3CCc4c(sc5c4CC(C)(C)C5)C3=O)c2CO)cc(Nc2ccncn2)c1=O | enzyme activity, inhibitor | 1 µM | inhibition | 1% |
| COc1ncccc1-c1cnn2ccc(N3CCN(C(=O)OC(C)C)CC3)nc12 | binding, competition with immobilised ligand | 1 µM | remaining binding | 95% |
| N#CC1(c2ccccn2)CCN(Cc2cc(C(=O)O)c(=O)n3ccccc23)CC1 | cell-free assay, competition with immobilised ligand | 1 µM | remaining binding | 86% |
| O=c1[nH]c2ccccc2n1C1CCN(Cc2ccc(-c3[nH]c4cc5ncnc5cc4nc3-c3ccccc3)cc2)CC1 | cell-free assay | 0.5 µM | remaining signal | 101% |
| C#Cc1n[nH]c2c(-c3cn([C@@H](C)c4ccccn4)c(=O)[nH]c3=O)cc(F)cc12 | enzyme activity, inhibitor | 0.1 µM | inhibition | 6.5% |
